The source made the active and inactive calls. The calls are words filed in the database; no cut-off is given here.
How the values were obtained:
Plasma [1] = assay: Plasma concentration in mongrel dog at 50 +/- 24 mg/kg, iv; format: ADME, organism-based, Canis lupus familiaris; set-up: route intravenous; details: in vivo
Summary of the method: (§1)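 Plasma withdrawn from each aconitine-treated dog when iv infusion was discontinued; drug measured by TLC densitometry.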

Canis familiaris [2] = assay: Antiarrhythmic activity in aconitine-induced mongrel dog arrhythmic model assessed as mean arterial blood pressure measured at end of infusion at 50 +/- 24 mg/kg, iv (reference value: 70 +/- 8 mmHg); format: functional, Canis lupus familiaris, Artery
Canis familiaris [3] = assay: Antiarrhythmic activity in aconitine-induced mongrel dog arrhythmic model assessed as decrease in ventricular rate rate measured at end of infusion at 50 +/- 24 mg/kg, iv (reference value: 205 +/- 65 BPM); format: functional, Canis lupus familiaris, Heart
[4] = Stability in human plasma assessed as hydrolysis at 20 ug/ml after 5 mins at room temperature; format: ADME, cell-free; details: read-out: Drug degradation
Summary of the method: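 Ester at 20 µg/ml held in fresh human plasma for 5 min at room temperature. Comparison conditions: plasma plus 10^-5 M physostigmine, and saline. Standards extracted and measured by TLC densitometry.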

Canis familiaris [5] = assay: Antiarrhythmic activity in aconitine-induced mongrel dog arrhythmic model assessed as atrial rate at 50 +/- 24 mg/kg, iv after 20 +/- 3 mins from end of infusion; format: functional, Canis lupus familiaris, Heart
Canis familiaris [6] = assay: Antiarrhythmic activity in aconitine-induced mongrel dog arrhythmic model assessed as atrial rate measured at end of infusion at 50 +/- 24 mg/kg, iv; format: functional, Canis lupus familiaris, Heart
Plasma [7] = assay: Drug metabolism in mongrel dog assessed as ester of p-acetoxy-N-(2-diethylaminoethyl)benzamide level in plasma; format: ADME, cell-free, Canis lupus familiaris
Summary of the method: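 Dog plasma taken at end of infusion was extracted as for the phenol but without internal standard. Spotted on silica gel F254 TLC, developed with acetone-methanol (1:1), and quantified by densitometry.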

Canis familiaris [8] = assay: Antiarrhythmic activity in aconitine-induced mongrel dog arrhythmic model assessed as decrease in ventricular rate rate at 50 +/- 24 mg/kg, iv after 20 +/- 3 mins from end of infusion (reference value: 205 +/- 65 BPM); format: functional, Canis lupus familiaris, Heart
Mus musculus [9] = assay: Antiarrhythmic activity in ICR mouse assessed as protection against chloroform-induced ventricular fibrillation at 100 mg/kg, ip; format: functional, organism-based; set-up: dose 100 mg/kg; details: Heart
Summary of the method: (§2)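 ICR male mice, 28-35 days old, average weight 25 g, dosed ip. After 10 min they were placed in a chloroform jar and anesthetized. A mouse counted as protected if no intermittent or continuous ventricular fibrillation appeared before breathing ceased. Definite fibrillation counted as unprotected even if it later changed rhythm. Eight mice per dose.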

Mus musculus [10] = assay: Antiarrhythmic activity in ICR mouse assessed as protection against chloroform-induced ventricular fibrillation at 233 to 240 mg/kg, ip; format: functional; summary of the method: as §2
Mus musculus [11] = assay: Antiarrhythmic activity in ip dosed ICR mouse assessed as protection against chloroform-induced ventricular fibrillation; format: functional; details: Heart
Summary of the method: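 Male ICR mice, 28-35 days, mean 25 g, given drug ip, then after 10 min exposed to chloroform in a jar until breathing stopped. Protection meant no intermittent or continuous ventricular fibrillation at any point. Eight mice per dosage interval.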

Canis familiaris [12] = assay: Antiarrhythmic activity in aconitine-induced mongrel dog arrhythmic model assessed as atrial rate at 48 +/- 38 mg/kg, iv after 17 +/- 16 mins from end of infusion; format: functional, Canis lupus familiaris, Heart
Plasma [13] = assay: Plasma concentration in mongrel dog at 48 +/- 38 mg/kg, iv; format: ADME, organism-based, Canis lupus familiaris; set-up: route intravenous; details: in vivo; summary of the method: as §1
Canis familiaris [14] = assay: Antiarrhythmic activity in aconitine-induced mongrel dog arrhythmic model assessed as atrial rate measured at end of infusion at 48 +/- 38 mg/kg, iv; format: functional, Canis lupus familiaris, Heart
[15] = Toxicity in ip dosed ICR mouse assessed as acute mortality; format: organism-based; details: in vivo
Summary of the method: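 Male ICR mice, 28-35 days old (av wt 26 g), in groups of ten per dose level, given drug ip. Deaths recorded at 10, 15, 30, 60, 120 and 210 min after injection to set acute mortality.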

Canis familiaris [16] = assay: Antiarrhythmic activity in aconitine-induced mongrel dog arrhythmic model assessed as mean arterial blood pressure measured at end of infusion at 48 +/- 38 mg/kg, iv (reference value: 70 +/- 8 mmHg); format: functional, Canis lupus familiaris, Artery
[17] = Antiarrhythmic activity in mongrel dog Purkinje fiber assessed as spontaneous intrinsic rate at 10 ug/ml by Single Cell Potentials/electrophysiological technique (reference value: 33 +/- 5 BPM); format: functional, Canis lupus familiaris
Canis familiaris [18] = assay: Antiarrhythmic activity in aconitine-induced mongrel dog arrhythmic model assessed as decrease in ventricular rate rate measured at end of infusion at 48 +/- 38 mg/kg, iv (reference value: 205 +/- 65 BPM); format: functional, Canis lupus familiaris, Heart
[19] = Antiarrhythmic activity in mongrel dog Purkinje fiber assessed as 90% repolarization time at 10 ug/ml by Single Cell Potentials/electrophysiological technique (reference value: 274 +/- 30 ms); format: functional, Canis lupus familiaris
Canis familiaris [20] = assay: Antiarrhythmic activity in aconitine-induced mongrel dog arrhythmic model assessed as decrease in ventricular rate rate at 48 +/- 38 mg/kg, iv after 17 +/- 16 mins from end of infusion (reference value: 205 +/- 65 BPM); format: functional, Canis lupus familiaris, Heart
[21] = Antiarrhythmic activity in mongrel dog Purkinje fiber assessed as 50% repolarization time at 10 ug/ml by Single Cell Potentials/electrophysiological technique (reference value: 244 +/- 15 ms); format: functional, Canis lupus familiaris
[22] = Antiarrhythmic activity in mongrel dog Purkinje fiber assessed as spontaneous intrinsic rate at 20 ug/ml by Single Cell Potentials/electrophysiological technique (reference value: 35 +/- 7 BPM); format: functional, Canis lupus familiaris
[23] = Antiarrhythmic activity in mongrel dog Purkinje fiber assessed as 50% repolarization time at 20 ug/ml by Single Cell Potentials/electrophysiological technique (reference value: 223 +/- 11 ms); format: functional, Canis lupus familiaris
[24] = Therapeutic index, ratio of LD50 for ICR mouse assessed as acute mortality to ED50 for protection against chloroform-induced ventricular fibrillation in ICR mouse; format: organism-based, Cardiac ventricle; details: in vivo, read-out: Ratio LD50/ED50
Summary of the method: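 Male ICR mice, 28-35 days old, dosed ip. For ED50, 8 mice per dose went into a chloroform jar 10 min after dosing and were kept there until breathing stopped; mice with no intermittent or continuous ventricular fibrillation counted as protected. ED50 was derived by Litchfield-Wilcoxon. LD50 came from acute mortality in 10 mice per dose. Index reported as LD50/ED50.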

[25] = Antiarrhythmic activity in mongrel dog Purkinje fiber assessed as rate of phase 0 depolarization (dV/dt) at 10 ug/ml by Single Cell Potentials/electrophysiological technique (reference value: 491 +/- 40 V/s); format: functional, Canis lupus familiaris
[26] = Antiarrhythmic activity in mongrel dog Purkinje fiber assessed as 90% repolarization time at 20 ug/ml by Single Cell Potentials/electrophysiological technique (reference value: 284 +/- 12 ms); format: functional, Canis lupus familiaris
[27] = Antiarrhythmic activity in mongrel dog Purkinje fiber assessed as rate of phase 0 depolarization (dV/dt) at 20 ug/ml by Single Cell Potentials/electrophysiological technique (reference value: 474 +/- 57 V/s); format: functional, Canis lupus familiaris
[28] = Antiarrhythmic activity in mongrel dog Purkinje fiber assessed as action potential at 5 ug/ml (reference value: 127 +/- 2 mV) by Single Cell Potentials/electrophysiological technique; format: functional, Canis lupus familiaris
Plasma [29] = assay: Drug metabolism in mongrel dog assessed as p-hydroxy-N-(2-diethylaminoethyl)benzamide level in plasma; format: ADME, cell-free, Canis lupus familiaris
Summary of the method: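 Dog plasma sampled when infusion ended. Extracted with NaCl and internal standard and run on TLC (benzene/28% ammonia/acetone/dioxane 5:8:80:5). Quantified by reflectance densitometry, 260-nm illumination, as fluorescence quenching. Peak areas read against standard curves, linear over 0.1-0.8 µg per plate.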

[30] = Antiarrhythmic activity in mongrel dog Purkinje fiber assessed as 90% repolarization time at 5 ug/ml by Single Cell Potentials/electrophysiological technique (reference value: 282 +/- 8 ms); format: functional, Canis lupus familiaris
[31] = Antiarrhythmic activity in mongrel dog Purkinje fiber assessed as maximum diastolic potential at 5 ug/ml (reference value: -93 +/- 2 mV) by Single Cell Potentials/electrophysiological technique; format: functional, Canis lupus familiaris
Canis familiaris [32] = assay: Antiarrhythmic activity in aconitine-induced mongrel dog arrhythmic model assessed as atrial rate at 59 +/- 25 mg/kg, iv after 16 +/- 10 mins from end of infusion; format: functional, Canis lupus familiaris, Heart
[33] = Antiarrhythmic activity in mongrel dog Purkinje fiber assessed as spontaneous intrinsic rate at 20 ug/ml by Single Cell Potentials/electrophysiological technique (reference value: 22 +/- 5 BPM); format: functional, Canis lupus familiaris
Plasma [34] = assay: Plasma concentration in mongrel dog at 59 +/- 25 mg/kg, iv; format: ADME, organism-based, Canis lupus familiaris; set-up: route intravenous; details: in vivo; summary of the method: as §1
Canis familiaris [35] = assay: Antiarrhythmic activity in aconitine-induced mongrel dog arrhythmic model assessed as decrease in ventricular rate measured at end of infusion at 59 +/- 25 mg/kg, iv (reference value: 205 +/- 65 BPM); format: functional, Canis lupus familiaris, Heart
[36] = Antiarrhythmic activity in mongrel dog Purkinje fiber assessed as spontaneous intrinsic rate at 5 ug/ml by Single Cell Potentials/electrophysiological technique (reference value: 19 +/- 4 BPM); format: functional, Canis lupus familiaris
Canis familiaris [37] = assay: Antiarrhythmic activity in aconitine-induced mongrel dog arrhythmic model assessed as decrease in ventricular rate at 59 +/- 25 mg/kg, iv after 16 +/- 10 mins from end of infusion (reference value: 205 +/- 65 BPM); format: functional, Canis lupus familiaris, Heart
[38] = Antiarrhythmic activity in mongrel dog Purkinje fiber assessed as maximum diastolic potential at 20 ug/ml (reference value: -93 +/- 2 mV) by Single Cell Potentials/electrophysiological technique; format: functional, Canis lupus familiaris
[39] = Antiarrhythmic activity in mongrel dog Purkinje fiber assessed as 50% repolarization time at 5 ug/ml by Single Cell Potentials/electrophysiological technique (reference value: 200 +/- 6 ms); format: functional, Canis lupus familiaris
[40] = Antiarrhythmic activity in mongrel dog Purkinje fiber assessed as 50% repolarization time at 20 ug/ml by Single Cell Potentials/electrophysiological technique (reference value: 236 +/- 9 ms); format: functional, Canis lupus familiaris
[41] = Antiarrhythmic activity in mongrel dog Purkinje fiber assessed as 90% repolarization time at 20 ug/ml by Single Cell Potentials/electrophysiological technique (reference value: 302 +/- 12 ms); format: functional, Canis lupus familiaris
[42] = Antiarrhythmic activity in mongrel dog Purkinje fiber assessed as action potential at 20 ug/ml (reference value: 128 +/- 3 mV) by Single Cell Potentials/electrophysiological technique; format: functional, Canis lupus familiaris
Canis familiaris [43] = assay: Antiarrhythmic activity in aconitine-induced mongrel dog arrhythmic model assessed as mean arterial blood pressure measured at end of infusion at 59 +/- 25 mg/kg, iv (reference value: 70 +/- 8 mmHg); format: functional, Canis lupus familiaris, Artery
Canis familiaris [44] = assay: Antiarrhythmic activity in aconitine-induced mongrel dog arrhythmic model assessed as atrial rate measured at end of infusion at 59 +/- 25 mg/kg, iv; format: functional, Canis lupus familiaris, Heart
[45] = Antiarrhythmic activity in mongrel dog Purkinje fiber assessed as rate of phase 0 depolarization (dV/dt) at 20 ug/ml by Single Cell Potentials/electrophysiological technique (reference value: 478 +/- 67 V/s); format: functional, Canis lupus familiaris
[46] = Antiarrhythmic activity in mongrel dog Purkinje fiber assessed as rate of phase 0 depolarization (dV/dt) at 5 ug/ml by Single Cell Potentials/electrophysiological technique (reference value: 439 +/- 47 V/s); format: functional, Canis lupus familiaris

## CCN(CC)CCNC(=O)c1ccc(OC(C)=O)cc1.Cl
Plasma [1]
  Cp: < 0.5 µg/mL
Canis familiaris [2]
  Activity: 70 mmHg
Canis familiaris [3]
  Activity: 173 bpm
[4]
  metabolised at 5 min, 20 ug/ml: 60%
Canis familiaris [5]
  Activity: 373 bpm
Canis familiaris [6]
  Activity: 173 bpm
Plasma [7]
  Drug metabolism: < 0.5 µg/mL
Canis familiaris [8]
  Activity: 183 bpm

## CCN(CC)CCNC(=O)c1ccccc1
Mus musculus [9]
  Activity: inactive
Mus musculus [10]; Heart
  Activity: inactive

## CCN(CC)CCNC(=O)c1ccc(NC(C)=O)cc1.Cl [ACECAINIDE HYDROCHLORIDE]
Mus musculus [11]
  ED50: 110 mg/kg

## CCN(CC)CCNC(=O)c1ccc(N)cc1.Cl [PROCAINAMIDE HYDROCHLORIDE]
Canis familiaris [12]
  Activity: 283 bpm
Mus musculus [11]
  ED50: 137 mg/kg
Plasma [13]
  Cp: 118 µg/mL
Canis familiaris [14]
  Activity: 225 bpm
[15]
  LD50: 255 mg/kg
Canis familiaris [16]
  Activity: 68 mmHg
[17]
  Activity: 24 bpm
Canis familiaris [18]
  Activity: 203 bpm
[19]
  Time: 334 ms
Canis familiaris [20]
  Activity: 215 bpm
[21]
  Time: 265 ms
[22]
  Activity: 23 bpm
[23]
  Time: 239 ms
[24]
  selectivity ratio: 1.8
[25]
  Activity: 421 V/s
[26]
  Time: 316 ms
[27]
  Activity: 411 V/s

## CCN(CC)CCNC(=O)c1ccc([N+](=O)[O-])cc1.Cl
Mus musculus [10]; dose mg/kg 233-240, route intraperitoneal
  Activity: 38%

## CCN(CC)CCNC(=O)c1ccc(O)cc1.Cl
[28]
  Activity: 127 mV
Plasma [29]
  Drug metabolism: 97 µg/mL
[30]
  Time: 344 ms
Mus musculus [11]
  ED50: 157 mg/kg
[31]
  Activity: -95 mV
Canis familiaris [32]
  Activity: 278 bpm
[33]
  Activity: 16 bpm
Plasma [34]
  Cp: 137 µg/mL
[15]
  LD50: 335 mg/kg
Canis familiaris [35]
  Activity: 197 bpm
[36]
  Activity: 20 bpm
Canis familiaris [37]
  Activity: 160 bpm
[38]
  Activity: -94 mV
[39]
  Time: 250 ms
[40]
  Time: 280 ms
[41]
  Time: 381 ms
[42]
  Activity: 126 mV
Canis familiaris [43]
  Activity: 64 mmHg
[24]
  selectivity ratio: 2.1
Canis familiaris [44]
  Activity: 210 bpm
[45]
  Activity: 423 V/s
[46]
  Activity: 396 V/s

— ChEMBL document CHEMBL3244139, “Antiarrhythmic activity of p-hydroxy-N-(2-diethylaminoethyl) benzamide (the p-hydroxy isostere of procainamide) in dogs and mice” (J Med Chem, 1977)
